This is a sample that favours compounds with a hit; in the whole collection about 2.3% have one here.
TRPC4 potent – allosterically enhances the mouse TRPC4 cation channel. B-score at 10 µM. Q9QUQ5. HEK293 TRPC4beta/mu-opioid, DAMGO EC20, Fluo-4 Ca2+ flux; active compounds read high. 0.42% of 310,000 active;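 active = B-score of calcium response area above 5 SD of library B-scores, with initial fluorescence ratio within 5 SD of library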;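 note: B-score of integrated fluorescence ratio over time as area under calcium response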
Target sequence (Q9QUQ5 whole entry, looked up): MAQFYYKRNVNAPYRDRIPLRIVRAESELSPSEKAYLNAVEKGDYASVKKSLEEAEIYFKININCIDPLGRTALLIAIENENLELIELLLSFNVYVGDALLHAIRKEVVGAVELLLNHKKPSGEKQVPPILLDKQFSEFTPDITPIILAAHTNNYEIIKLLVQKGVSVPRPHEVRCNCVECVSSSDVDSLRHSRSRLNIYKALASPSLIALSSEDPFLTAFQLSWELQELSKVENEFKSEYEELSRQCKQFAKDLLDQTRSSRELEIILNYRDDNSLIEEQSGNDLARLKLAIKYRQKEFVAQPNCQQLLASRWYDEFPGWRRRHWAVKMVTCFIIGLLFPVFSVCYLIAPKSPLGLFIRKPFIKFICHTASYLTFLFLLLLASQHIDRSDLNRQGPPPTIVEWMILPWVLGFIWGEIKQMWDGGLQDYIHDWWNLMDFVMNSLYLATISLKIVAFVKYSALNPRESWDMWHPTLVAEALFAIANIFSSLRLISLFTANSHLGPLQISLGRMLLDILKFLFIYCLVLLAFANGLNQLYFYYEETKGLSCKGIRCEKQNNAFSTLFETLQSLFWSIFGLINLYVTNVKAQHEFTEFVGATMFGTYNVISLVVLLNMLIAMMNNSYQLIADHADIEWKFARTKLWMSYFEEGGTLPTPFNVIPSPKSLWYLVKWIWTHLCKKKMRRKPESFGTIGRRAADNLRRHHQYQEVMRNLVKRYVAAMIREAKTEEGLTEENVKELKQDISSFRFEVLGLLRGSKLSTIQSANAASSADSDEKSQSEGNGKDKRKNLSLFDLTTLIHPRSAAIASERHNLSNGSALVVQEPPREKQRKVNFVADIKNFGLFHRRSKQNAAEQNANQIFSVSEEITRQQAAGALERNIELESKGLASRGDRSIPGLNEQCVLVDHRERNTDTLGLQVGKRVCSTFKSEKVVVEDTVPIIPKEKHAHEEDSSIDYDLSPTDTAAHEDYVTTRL
TRPC6 inh – inhibitors of mouse TRPC6 channel; Q61143; HEK293-TRPC6, membrane potential dye, ACh-evoked depolarization; active compounds read low; B-score at 10 µM; 1.1% of 310,000 active;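 active = B-score under library mean minus 3 SD, initial fluorescence not abnormally high, positive integrated signal ratio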;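 note: B-score derived from integrated fluorescence ratio over the kinetic read; more negative B-score means stronger inhibition of depolarization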
TRPC4 block – TRPC4 (mouse) channel inhibition; Q9QUQ5; HEK293 TRPC4beta/mu-opioid, DAMGO-evoked Fluo4 calcium flux; active compounds read low; B-score at 10 µM; 0.39% of 300,000 active; AID 2247;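 active = B-score over 3 SD under the library average, no early fluorescence shift, positive overall ratio signal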
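material = TRPC4beta/mu-opioid receptor HEK293 cell line | probe or stimulus = sequential submaximal and maximal DAMGO stimulation | compound dosing = one concentration per compound | measured by = Fluo4 Ca2+ flux fluorescence | evaluation = integrated fluorescence ratio relative to baseline, converted to per-well B score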
TRPC4 agonist – TRPC4 (mouse) channel activation | Q9QUQ5 | HEK293 TRPC4beta/mu-opioid, Fluo4 calcium fluorescence; active compounds read high | B-score at 10 µM | 0.49% of 310,000 active;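 active = B-score above 5 SD of library B-scores, and initial fluorescence ratio not above library mean plus 5 SD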;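 note: positive B-score marks a calcium rise read as TRPC4 activation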
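Material: HEK293 stable line with TRPC4beta plus mu-opioid receptor; technique: Fluo4 calcium-sensitive dye fluorescence, kinetic, 1 Hz baseline; timing: Fluo4 dye loading 45 min at room temperature, 110 s recording; controls: assay buffer as low control, maximal DAMGO as high control; read-out: integrated baseline-normalised fluorescence ratio, converted to per-well B score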
TRPC6 act – activates the mouse TRPC6 cation channel. Q61143. HEK293-TRPC6 membrane potential dye fluorescence; active compounds read high. B-score at 10 µM. 0.13% of 310,000 active. AID 2550;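 active = B-score of the integrated fluorescence ratio above library mean plus 3 SD, and starting fluorescence ratio within library mean plus 5 SD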;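 note: higher score means more depolarization so channel activation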
TRPC4 sel inh 2 – second selectivity test of TRPC6 inhibitors: effect on mouse TRPC4. shares compounds with TRPC6 inh. HEK293 TRPC4/MOR, membrane potential dye fluorescence; channel activated by saturating DAMGO dose. inhibition, % at 10 µM. 42% of 920 active. AID 2776;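 active = compounds whose fluorescence signal differed from control wells by over 3 SD, either direction, in both duplicate plates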
TRPC4 spec – tests whether TRPC6 inhibitors also affect mouse TRPC4; shares compounds with TRPC6 inh; HEK293 TRPC4/mu-opioid, membrane potential fluorescence; AID 2777; activity change, negative = inhibition, % at 10 µM; 61% of 920 active;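 active = rise or fall in signal beyond 3 SD of buffer-only wells in both replicate plates, either sign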;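 note: integrated kinetic ratio of fluorescence range over baseline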
HEK293 MPD ctr 2-1 – second counter-screen for TRPC6 inhibitors: parental HEK293 cells; signal change vs control, % at 10 µM; parental HEK293 membrane potential dye fluorescence; maximal acetylcholine challenge after compound addition; 31% of 920 active; AID 2779; shares compounds with TRPC6 inh;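 active = membrane potential signal moving either way by over 3 SD of the maximum-effect control, in both duplicate plates, meaning non-specific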
HEK293 MPD ctr-1 – parental HEK293 nonspecific activity of TRPC6 inhibitors; shares compounds with TRPC6 inh; 60% of 920 active; parental HEK293 membrane potential dye fluorescence; membrane potential signal change, % at 10 µM;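 active = membrane potential signal shifting up or down by more than 3 SD of buffer-only wells, on both duplicate plates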
HEK293 MPD ctr-2 – counter-screen for TRPC6 modulators: effect in parental HEK293 cells; AID 488924; membrane potential signal change, % at 10 µM; membrane potential dye fluorescence; shares compounds with TRPC6 inh; 51% of 2,400 active;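 active = membrane potential signal moves up or down beyond 5 SD from buffer-only wells, on both duplicate plates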
HEK293 MPD ctr 2-2 – parental HEK293 nonspecific activity of TRPC6 modulators, second screen. shares compounds with TRPC6 inh. membrane potential dye fluorescence; after compound, maximal acetylcholine stimulation. inhibition, % at 10 µM. 14% of 2,400 active;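 active = membrane potential signal drops by more than 5 SD from the mean control signal, in both duplicate plates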;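 note: plate controls were acetylcholine ECmax control wells for no effect and buffer only wells for full effect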
TRPC4 ctr mod – selectivity of TRPC6 modulators against mouse TRPC4. shares compounds with TRPC6 inh. HEK293 TRPC4/mu-opioid, membrane potential fluorescence. percent change from control (negative = decrease, positive = increase), % at 10 µM. 69% of 2,400 active. AID 488927;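 active = membrane potential signal moved up or down beyond 5 SD of buffer control wells, in both duplicate plates, actives on both sides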;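 note: plate controls were assay buffer wells for no effect and DAMGO maximal-effect wells for full effect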
TRPC4/MOR inh 2 – second check of whether TRPC6 modulators also affect mouse TRPC4. inhibition, % at 10 µM. 55% of 2,400 active. AID 488928. shares compounds with TRPC6 inh. HEK293 TRPC4/mu-opioid, membrane potential dye fluorescence; stimulated with maximal-effect DAMGO;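 active = drop in membrane potential signal beyond 5 SD of the control wells in both duplicate plates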;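 note: TRPC4 counter screen for TRPC6 hits run under conditions tuned for TRPC6 not TRPC4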
TRPC6 inh conf – mouse TRPC6 inhibitor confirmation; shares compounds with TRPC6 inh; HEK293-TRPC6, membrane potential dye, ACh-evoked depolarization; inhibition, % at 10 µM; 43% of 3,300 active;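 active = fluorescence ratio falls more than 5 SD below the full-stimulation control mean, in both duplicate runs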;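 note: integrated fluorescence ratio of peak minus minimum over baseline after agonist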
TRPC6 act confirm – mouse TRPC6 activator confirmation; 11% of 2,800 active; shares compounds with TRPC6 inh; activation, % at 10 µM; HEK293-TRPC6 membrane potential dye fluorescence, FDSS;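 active = ratio signal rise beyond 5 SD above unstimulated control wells' mean, seen in both duplicate runs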;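 note: plate controls were buffer EC0 wells for no effect and acetylcholine ECmax response for full effect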
The depositor's hits bear a star; i = inactive; . = not tested or not shown; + = active, no number.

SMILES	TRPC4 potent	TRPC6 inh	TRPC4 block	TRPC4 agonist	TRPC6 act	HEK293 MPD ctr-2	HEK293 MPD ctr 2-2	TRPC4 ctr mod	TRPC4/MOR inh 2	TRPC6 inh conf	TRPC6 act confirm	others
CCOc1ccc(C2C([N+](=O)[O-])=C(C)N(C)C(=O)N2C)cc1OC (stereo not drawn)	i	i	i	i	i	.	.	.	.	.	.
COC(=O)c1ccc(/C=N/OCC(=O)NC2CCCCCCC2)cc1	i	-9.1*	i	i	i	.	.	.	.	i	.	TRPC4 sel inh 2=i;TRPC4 spec=3.9%*;HEK293 MPD ctr 2-1=i;HEK293 MPD ctr-1=3.9%*
COC(=O)[C@H](Cc1ccccc1)NC(=O)C1CCN(C(=O)[C@H](C)NS(=O)(=O)c2ccc(C)cc2)CC1	i	i	i	i	i	.	.	.	.	.	.
O=C(CN1CCN(Cc2ccccc2)CC1)N=Nc1c(O)[nH]c2ccccc12	i	i	i	i	i	.	.	.	.	.	.
O=C(NCCCNCCCNC(=O)c1ccc(/C=N/O)nc1)c1ccc(/C=N/O)nc1	i	i	i	i	i	.	.	.	.	.	.
CCOc1ccc(NC(C)c2cc(Cl)ccc2O)cc1 (stereo not drawn)	i	-5.2*	i	i	i	i	i	-15%*	38%*	i	i
CCCCC(O)(CCN1CCOCC1)c1ccc(Cl)cc1 (stereo not drawn)	i	-8.9*	i	i	i	.	.	.	.	65%*	i	TRPC4 sel inh 2=i;TRPC4 spec=8.8%*;HEK293 MPD ctr 2-1=30%*;HEK293 MPD ctr-1=5.8%*
CCOC(=O)c1c(C)cc(C)n2c1nc1ccccc12	i	-8.1*	i	i	i	.	.	.	.	i	i	TRPC4 sel inh 2=i;TRPC4 spec=-21%*;HEK293 MPD ctr 2-1=i;HEK293 MPD ctr-1=-250%*
COc1ccc(/C=C(/NC(=O)/C=C/c2ccccc2)C(=O)N2CCOCC2)cc1	i	-5.8*	i	i	i	i	i	i	i	42%*	i
Clc1ccc(C(c2ccccc2)N2CCNCC2)cc1 (stereo not drawn)	i	-7.8*	i	i	i	.	.	.	.	i	i	TRPC4 sel inh 2=61%*;TRPC4 spec=i;HEK293 MPD ctr 2-1=i;HEK293 MPD ctr-1=i
Cc1ccc2nc(Br)c3c(c2c1)OC(CBr)C3 (stereo not drawn)	i	i	i	i	i	.	.	.	.	.	.
NCC(c1ccccc1)(c1ccccc1)c1ccccc1	i	-6.6*	-8*	117*	i	i	i	18%*	74%*	42%*	i
c1ccc(-c2nc3nc4ccccc4nc3n2Cc2ccco2)cc1	i	i	i	i	i	.	.	.	.	.	.
Cc1ccc(N(C)C(=O)n2cnc3ccccc32)cc1	i	i	i	i	i	.	.	.	.	.	.
c1ccc(CN2CCN(C3=Nc4cccc5cccc3c45)CC2)cc1	i	-8.2*	i	i	i	-191%*	i	-50%*	72%*	68%*	i
N#Cc1ccc(NC(=O)Cn2cnc(S(=O)(=O)N3CCc4ccccc43)c2)cc1	i	i	i	i	i	.	.	.	.	.	.
CCOC(=O)Nc1ccc2c(c1)N(C(=O)N1CCN(C)CC1)c1ccccc1S2	i	-5.3*	i	i	i	i	i	i	36%*	i	i
COC/C=C/C1=CC2=CC(=O)C(C)(OC(=O)c3cnc4ccccc4n3)C(=O)C2=CO1 (stereo not drawn)	i	i	i	i	i	.	.	.	.	.	.
CN(C)c1cc(NC(=O)CN2CCCC2)c2ccccc2n1	i	-7.2*	i	i	i	.	.	.	.	i	i	TRPC4 sel inh 2=66%*;TRPC4 spec=-19%*;HEK293 MPD ctr 2-1=i;HEK293 MPD ctr-1=-324%*
c1ccc(C[C@H]2CNCCN2CC2CCCCC2)cc1	i	i	i	i	i	.	.	.	.	.	.
c1ccc(COc2ccccc2CNC2CCCC2)cc1	i	-7.7*	i	i	i	531%*	130%*	112%*	90%*	108%*	.
CC1CCCN(C(C(=O)NC2CCCCC2)c2cc3c(cc2[N+](=O)[O-])OCO3)C1 (stereo not drawn)	i	i	i	i	i	.	.	.	.	.	.
Cc1nc2nc(SCC(=O)NCCCN3CCCC(C)C3)nn2c(C)c1Cc1ccccc1Cl (stereo not drawn)	i	-6.7*	i	i	i	i	i	i	i	49%*	.
CC1CCCCN1CC(=O)Nc1ccc(N2CCCCCC2)cc1 (stereo not drawn)	i	-5.4*	i	i	i	i	i	-12%*	32%*	40%*	i
CN(C)CCCNc1ccc(-c2nn(C)c(=O)c3ccccc23)cc1[N+](=O)[O-]	i	-7.9*	i	i	i	.	.	.	.	i	i	TRPC4 sel inh 2=44%*;TRPC4 spec=-26%*;HEK293 MPD ctr 2-1=i;HEK293 MPD ctr-1=-244%*
COc1cc(/C=C/C(=O)c2ccc3c(c2)OCO3)cc(Cl)c1O	i	i	i	100*	52*	+	+	258%*	54%*	.	342%*
Cc1ccc(C(=O)N2CCN(S(=O)(=O)c3ccc(C)cc3)CC2)cc1	i	-5.1*	i	i	i	i	i	i	i	79%*	.
COP(=O)(OC)c1nc(-c2ccc([N+](=O)[O-])cc2)oc1N1CCCCC1	i	-7.1*	i	i	19*	618%*	198%*	120%*	51%*	84%*	230%*
Cc1ccc(C)n1-c1ccc(C(=O)NC2CCN(Cc3ccccc3)CC2)cc1	i	-5.1*	i	i	i	i	i	i	36%*	i	i
